Experimental data published in ChEMBL document CHEMBL5154815, “A Series of Substituted Bis-Aminotriazines Are Activators of the Natriuretic Peptide Receptor C” (J Med Chem, 2022).
pEC50, pIC50, pKd: −log10 of the molar value. Converted amounts (≈) assume the structure as drawn. The source made the active and inactive calls. The calls are words filed in the database; no cut-off is given here.

Legend:
[1] = target: T1, Atrial natriuretic peptide receptor 3 (Homo sapiens) (UniProt P17342); test: Agonist activity at NPRC in human Hela cells assessed as decrease in forskolin-induced cAMP level at 100 uM relative to control; assay type: cell-based; set-up: scale not given: the % may be the effect or the level left
T1 sequence (whole entry): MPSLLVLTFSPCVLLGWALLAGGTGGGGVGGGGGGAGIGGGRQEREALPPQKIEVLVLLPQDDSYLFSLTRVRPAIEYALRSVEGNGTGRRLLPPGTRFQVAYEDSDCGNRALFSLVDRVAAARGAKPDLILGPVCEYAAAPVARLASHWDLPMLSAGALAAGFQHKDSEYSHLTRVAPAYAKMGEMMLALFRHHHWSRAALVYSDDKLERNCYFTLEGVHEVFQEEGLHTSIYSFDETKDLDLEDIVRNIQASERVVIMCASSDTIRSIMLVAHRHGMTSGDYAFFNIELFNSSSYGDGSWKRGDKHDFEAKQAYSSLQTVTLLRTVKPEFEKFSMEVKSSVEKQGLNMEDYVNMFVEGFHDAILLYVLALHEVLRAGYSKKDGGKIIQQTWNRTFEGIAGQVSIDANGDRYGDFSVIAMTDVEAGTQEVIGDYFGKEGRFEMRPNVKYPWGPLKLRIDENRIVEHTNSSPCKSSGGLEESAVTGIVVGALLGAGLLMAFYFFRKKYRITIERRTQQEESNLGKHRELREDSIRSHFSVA

[2] = target: T2, Atrial natriuretic peptide receptor 3 (Homo sapiens, UniProt P17342); test: Binding affinity to CM5 sensor chip immobilized human NPR-C (27 to 541 residues) assessed as dissociation constant by surface plasmon resonance analysis
T2 sequence (P17342 whole entry): T1 sequence (whole entry)

[3] = Initial plasma concentration in fasted C57BL/6 mouse at 3 mg/kg, iv by LC-MS/MS analysis
Cytochrome P450 3A4 [4] = target: T3, Cytochrome P450 3A4 (Homo sapiens, UniProt P08684); test: Inhibition of CYP3A4 in human liver microsomes using testosterone as a substrate preincubated for 10 mins followed by NADPH addition and measured after 10 mins by LC/MS/MS analysis
T3 sequence (P08684 whole entry): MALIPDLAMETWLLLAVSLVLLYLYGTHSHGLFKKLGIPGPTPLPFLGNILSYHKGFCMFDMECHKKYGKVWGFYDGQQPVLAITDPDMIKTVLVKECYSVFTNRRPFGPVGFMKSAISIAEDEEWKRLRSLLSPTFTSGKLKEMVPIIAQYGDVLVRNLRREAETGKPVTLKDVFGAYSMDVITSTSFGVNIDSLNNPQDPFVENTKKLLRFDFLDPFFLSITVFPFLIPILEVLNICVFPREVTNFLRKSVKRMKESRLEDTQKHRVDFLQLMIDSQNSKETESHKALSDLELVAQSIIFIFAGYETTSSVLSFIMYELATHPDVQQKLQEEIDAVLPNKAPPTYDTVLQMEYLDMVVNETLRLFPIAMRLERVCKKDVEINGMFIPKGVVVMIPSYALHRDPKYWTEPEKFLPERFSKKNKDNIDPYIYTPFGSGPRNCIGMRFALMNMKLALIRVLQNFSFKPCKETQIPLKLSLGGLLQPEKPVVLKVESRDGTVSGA

Cytochrome P450 2C8 = target: T4, Cytochrome P450 2C8 (Homo sapiens, UniProt P10632); test: Inhibition of CYP2C8 in human liver microsomes using amodiaquine as a substrate preincubated for 10 mins followed by NADPH addition and measured after 10 mins by LC/MS/MS analysis
T4 sequence (P10632 whole entry): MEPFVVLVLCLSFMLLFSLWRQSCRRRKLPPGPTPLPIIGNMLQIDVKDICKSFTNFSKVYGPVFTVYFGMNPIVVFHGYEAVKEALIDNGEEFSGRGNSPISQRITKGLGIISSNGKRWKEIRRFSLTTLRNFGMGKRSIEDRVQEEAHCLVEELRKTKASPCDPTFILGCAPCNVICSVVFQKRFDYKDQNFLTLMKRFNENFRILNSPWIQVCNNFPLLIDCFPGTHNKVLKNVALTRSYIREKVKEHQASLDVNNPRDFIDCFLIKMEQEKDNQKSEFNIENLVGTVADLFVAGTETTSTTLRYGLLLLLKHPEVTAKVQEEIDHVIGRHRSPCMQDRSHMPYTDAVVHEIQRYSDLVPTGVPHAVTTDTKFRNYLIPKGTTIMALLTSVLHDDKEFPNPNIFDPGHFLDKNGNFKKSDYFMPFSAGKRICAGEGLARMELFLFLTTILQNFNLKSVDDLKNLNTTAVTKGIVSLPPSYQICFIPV

[5] = Half life in fasted C57BL/6 mouse at 3 mg/kg, iv by LC-MS/MS analysis; assay type: ADME, organism-based; conditions: in vivo
[6] = Solubility of compound in PBS at 10 mM after 3 hrs by UV analysis; conditions: buffer, 10000 µM
[7] = Stability in Sprague-Dawley rat hepatocytes assessed as clearance per […] at 1 uM after 20 mins by LC-MS/MS analysis; assay type: ADME, cell-based, Hepatocyte
[8] = target: T5, Atrial natriuretic peptide receptor 3 (Rattus norvegicus, UniProt P41740); test: Agonist activity at NPRC in rat aorta assessed as vasorelaxation by Organ bath assay; assay type: tissue-based
T5 sequence (P41740 whole entry): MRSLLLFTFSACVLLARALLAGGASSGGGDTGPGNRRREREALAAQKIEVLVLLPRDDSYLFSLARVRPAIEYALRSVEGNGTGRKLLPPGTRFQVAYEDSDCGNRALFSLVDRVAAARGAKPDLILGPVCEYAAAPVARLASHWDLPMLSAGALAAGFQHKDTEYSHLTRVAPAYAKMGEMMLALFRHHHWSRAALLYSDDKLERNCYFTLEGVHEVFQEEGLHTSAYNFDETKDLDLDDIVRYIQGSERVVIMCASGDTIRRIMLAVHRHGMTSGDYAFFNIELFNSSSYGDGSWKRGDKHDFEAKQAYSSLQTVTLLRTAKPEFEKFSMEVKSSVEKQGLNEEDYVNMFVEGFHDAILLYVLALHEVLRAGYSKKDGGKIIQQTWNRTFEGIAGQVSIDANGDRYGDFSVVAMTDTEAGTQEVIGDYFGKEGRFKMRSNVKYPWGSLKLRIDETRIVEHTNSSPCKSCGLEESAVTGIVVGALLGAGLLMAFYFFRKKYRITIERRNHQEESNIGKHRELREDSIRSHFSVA

[9] = Cmax in fasted C57BL/6 mouse at 10 mg/kg, po by LC-MS/MS analysis; assay type: ADME, organism-based; set-up: dose 10 mg/kg, route po; conditions: in vivo
Outline: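 EDTA-K2 plasma was protein-precipitated with internal standard and centrifuged 20 min at 4 °C. Analysis by LC-MS/MS against a 1–1000 ng/mL calibration curve.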

[10] = Clearance in fasted C57BL/6 mouse at 3 mg/kg, iv by LC-MS/MS analysis; assay type: ADME, organism-based; conditions: in vivo
[11] = Oral bioavailability in fasted C57BL/6 mouse at 10 mg/kg by LC-MS/MS analysis; assay type: ADME, organism-based; conditions: in vivo
[12] = target: T6, Atrial natriuretic peptide receptor 3 (Rattus norvegicus) (UniProt P41740); test: Agonist activity at NPRC in rat small mesenteric arteries assessed as inhibition of cANF4-23 induced vasorelaxation in presence of M372049 by Organ bath assay; assay type: tissue-based; conditions: Artery, filed as agonist
T6 sequence (whole entry): T5 sequence (P41740 whole entry)
Outline: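 Small mesenteric artery rings from male Wistar rats in classical tissue-bath pharmacology. Vessels were preincubated 15 min with M372049 10 μM or osteocrin 100 nM before the vasorelaxant response to test agents was assessed.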

[13] = target: T1, Atrial natriuretic peptide receptor 3 (Homo sapiens); test: Displacement of Flu-P19 probe from human NPR-C (27 to 541 residues) at 300 uM by fluorescence polarization analysis relative to control
Outline: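 Competition fluorescence polarization with NPR-C protein 20 nM and Flu-P19 probe 150 pM (final) in PBS-P with 1% DMSO final; samples were prepared on ice. Primary screen at 300 μM ligand. Read at 485 nm excitation / 520 nm emission. Signal normalized to buffer+probe and protein+probe controls; background blanked with buffer-only PBS-P/1% DMSO.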

[14] = target: T6, Atrial natriuretic peptide receptor 3 (Rattus norvegicus); test: Agonist activity at NPRC in rat aorta assessed as inhibition of cANF4-23 induced vasorelaxation in presence of osteocrin by Organ bath assay; assay type: tissue-based; conditions: filed as agonist
Cytochrome P450 3A4 [15] = target: T3, Cytochrome P450 3A4; test: Inhibition of CYP3A4 in human liver microsomes using midazolam as a substrate preincubated for 10 mins followed by NADPH addition and measured after 20 mins by LC/MS/MS analysis

SMILES: CC(=O)Nc1ccc(Nc2ncnc(NCCC(=O)OC(C)(C)C)n2)cc1
- Activity [1]: 37.7%
- pKd [2]: 3.84
- C0 [3]: 2.33 µg/mL
- pIC50 (Cytochrome P450 3A4 [4]): < 4.30
- pIC50 (Cytochrome P450 2C8): < 4.30
- half-life [5]: 34 min
- solubility [6]: 71.17 mg/mL (≈ 191 mM)
- CLH [7]: 11.8 µL/min
- pEC50 [8]: 4.81
- Cmax [9]: 0.612 µg/mL
- clearance [10]: 6.72 L/h/kg
- F [11]: 43.8%
- Activity [12]: Active
- Activity [13]: < 17%
- Activity [14]: Active
- pIC50 (Cytochrome P450 3A4 [15]): < 4.30
